This is an account of results in ChEMBL document CHEMBL1124857, “A radiotracer for mapping cholinergic neurons of the brain” (1990).

Assay [1] has as its system Mus musculus. Description: Evaluated for the radiotracer concentration in cerebral cortex of mouse brain, 4 hr after intravenous injection. The format is functional, organism-based. A digest of the protocol: (§1)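 Female CD-1 mice (18–27 g; n = 4 or 5 per tracer) were given the tracer by tail-vein injection under ether anesthesia. Doses were 7.2–10.8 μCi of the 125I-labeled tracer or 5.0 μCi of the 3H-labeled tracer. Mice were killed 4 h later. Tissues were excised, weighed, and counted by gamma or liquid-scintillation counting. Values are % injected dose/g, or % dose in whole brain, normalized to a 25 g mouse.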

The test system of assay [2] is Mus musculus. Description: Evaluated for the radiotracer concentration in striatum of mouse brain, 4 hr after intravenous injection. It counts as functional, organism-based. A digest of the protocol: as §1
Assay [3] deals with Mus musculus. The assay can be described thus: Evaluated for the radiotracer concentration in cerebellum of mouse brain, 4 hr after intravenous injection. The format is functional, organism-based. The essentials:
as §1

The species entered for assay [4] is Mus musculus. The assay can be described thus: Percentage dose injected in the whole brain of mouse was determined. It counts as functional. A digest of the protocol:
as §1

Where [5] appears, read: tested as the 125I-labelled form.

Structures are written as SMILES.

Consider `OC1CCCCC1N1CCC(c2ccccc2)CC1` (stereo unspecified), for which the Dose/g in the assay on Mus musculus [1] (tested as the 3H-labelled form) stood at 0.42%; in the assay with Mus musculus [2] (tested as the 3H-labelled form), 0.4%; in the assay with Mus musculus [3] (tested as the 3H-labelled form), 0.1%.
Consider `O[C@H]1Cc2cccc(I)c2C[C@@H]1N1CCC(c2ccccc2)CC1`, for which the Dose/g is 0.12% in the assay on Mus musculus [1] (setting [5]), 0.26% with Mus musculus [2] (setting [5]) and 0.06% with Mus musculus [3] (setting [5]).
`O[C@@H]1Cc2cccc(I)c2C[C@H]1N1CCC(c2ccccc2)CC1`: the Dose/g amounted to 2.56% with Mus musculus [1], 6.26% in the assay on Mus musculus [2] and 0.23% in the assay with Mus musculus [3]. In addition, in the assay listed under Mus musculus [4], the Dose was 1.03%.
The compound `[3H]OC1CCCCC1N1CCC(c2ccccc2)CC1` (stereo unspecified) showed a Dose in the assay filed under Mus musculus [4] of 0.24%.
The compound `OC1Cc2cccc([125I])c2CC1N1CCC(c2ccccc2)CC1` (racemic) had a Dose in the assay listed under Mus musculus [4] of 0.56%.
Still for that read-out and setting: the figure for `O[C@H]1Cc2cccc([125I])c2C[C@@H]1N1CCC(c2ccccc2)CC1` is 0.06%.
For the compound `OC1Cc2cccc(I)c2CC1N1CCC(c2ccccc2)CC1` (racemic), the Dose/g with Mus musculus [1] (setting [5]) is 1.17%; in the assay on Mus musculus [2] (setting [5]), 3.29%; in the assay with Mus musculus [3] (setting [5]), 0.2%.
